Results: ChEMBL document CHEMBL2321837, “Discovery of novel inhibitors targeting the Mycobacterium tuberculosis O-acetylserine sulfhydrylase (CysK1) using virtual high-throughput screening” (Bioorg Med Chem Lett, 2013)
Values after ≈ are worked out from the molar mass of the structure shown.

How the values were obtained:
[1] = Cytotoxicity against HEK293T cells assessed as growth inhibition at 50 uM by MTT assay relative to control; type: cell-based, HEK-293T; details: human, read-out: GI
[2] = Cytotoxicity against HEK293T cells assessed as growth inhibition at 25 uM by MTT assay relative to control; type: cell-based, HEK-293T; details: human, read-out: GI
[3] = test system: Mycobacterium tuberculosis; test: Antimycobacterial activity against Mycobacterium tuberculosis H37Rv ATCC 27294 assessed as growth inhibition by NCCLS agar dilution method; type: functional
How it was run: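 M. tuberculosis H37Rv (ATCC27294) agar dilution, compounds 50 to 0.78 µg/mL in duplicates. MIC taken as lowest concentration completely inhibiting growth; isoniazid and ethambutol as reference compounds.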

[4] = biological target: O-acetylserine sulfhydrylase (Mycobacterium tuberculosis) (UniProt P9WP55); test: Inhibition of Mycobacterium tuberculosis CysK1 using O-acetyl-L-serine as substrate assessed as L-cycteine formation at 100 uM after 5 mins by spectrophotometric analysis relative to control
How it was run: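 Single-point screen of compounds at 100 µM. Assay mix (MOPS pH 7.0, O-acetyl-L-serine, CysK1) was preincubated 5 min at room temperature, then started with 1 mM sodium sulphide for 20 min. It was stopped with trichloroacetic acid (final 16.6%), then acid-ninhydrin reagent was added and heated at 96 °C for 10 min. After 1:1 ethanol dilution, OD was read at 560 nm; triplicates. Controls were DFSI tetrapeptide (100 µM, 100% inhibition) and no inhibitor (0%).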

[5] = biological target: T1, O-acetylserine sulfhydrylase (Mycobacterium tuberculosis, UniProt P9WP55); test: Inhibition of Mycobacterium tuberculosis CysK1 using O-acetyl-L-serine as substrate assessed as L-cycteine formation after 5 mins by spectrophotometric analysis
How it was run: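 Dose–response: serial 1:3 dilutions prepared in 50% DMSO (final DMSO 5%). Final mix was 100 mM MOPS pH 7.0, 2 mM O-acetyl-L-serine, […] CysK1, preincubated 5 min at room temperature. The reaction was started with sodium sulphide (final 1 mM). Aliquots taken at time intervals were assayed for L-cysteine by acid-ninhydrin. Specific activity vs concentration was fitted to a sigmoid for IC50.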

[6] = biological target: T1, O-acetylserine sulfhydrylase; test: Competitive inhibition of Mycobacterium tuberculosis CysK1
How it was run: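 Purified CysK1 preincubated 5 min at room temperature with 1:3 serial compound dilutions in 100 mM MOPS pH 7.0 and 2 mM O-acetyl-L-serine, 5% DMSO final. Reaction started with sodium sulphide (1 mM final); aliquots were taken at time intervals. L-cysteine was measured by acid-ninhydrin (96 °C, 10 min) at 560 nm. IC50 came from sigmoid fits of specific activity.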

Row | SMILES | inhibition at 50 µM [1] [%] | inhibition at 25 µM [2] [%] | MIC [3] [µM] | inhibition [4] [%] | IC50 [5] [µM] | Ki [6] [µM]
1 | COc1cc(C2NC(=S)N=C3C2C(=O)N=C2SC([N+](=O)[O-])=CN23)ccc1O (stereo not drawn) | 1.35 | 0 | 123 (≈ 50 µg/mL) | 89.2 |  | 
2 | O=C1N=C2C(C(=O)N=C3SC([N+](=O)[O-])=CN32)C(c2ccccc2[N+](=O)[O-])N1 (stereo not drawn) | 0 | 0 | 129 (≈ 50 µg/mL) | 93 |  | 
3 | Cc1ccccc1C1NC(=O)N=C2C1C(=O)N=C1SC([N+](=O)[O-])=CN12 (stereo not drawn) | 20.4 | 6 | 70 (≈ 25 µg/mL) | 103 |  | 
4 | O=C1N=C2SC([N+](=O)[O-])=CN2C2=NC(=S)NC(c3ccc(F)cc3)C12 (stereo not drawn) | 43.4 | 30.6 | 16.6 (≈ 6.26 µg/mL) | 60 |  | 
5 | O=C1N=C2SC([N+](=O)[O-])=CN2C2=NC(=S)NC(c3cccc(Br)c3)C12 (stereo not drawn) | 13.5 | 6 | 7.1 (≈ 3.11 µg/mL) | 39.9 |  | 
6 | O=C1N=C2C(C(=O)N=C3SC([N+](=O)[O-])=CN32)C(c2ccccc2C(F)(F)F)N1 (stereo not drawn) | 13.1 | 5.7 | 7.6 (≈ 3.13 µg/mL) | 13.8 | 17.7 | 
7 | O=C1N=C2C(C(=O)N=C3SC([N+](=O)[O-])=CN32)C(c2ccc([N+](=O)[O-])cc2)N1 (stereo not drawn) | 9.4 | 2.6 | 129 (≈ 50 µg/mL) | 54.7 |  | 
8 | O=C1N=C2C(C(=O)N=C3SC([N+](=O)[O-])=CN32)C(c2ccccc2O)N1 (stereo not drawn) | 0 | 0 | 69.6 (≈ 25 µg/mL) | 107 |  | 
9 | Cc1ccc(C2NC(=S)N=C3C2C(=O)N=C2SC([N+](=O)[O-])=CN23)cc1 (stereo not drawn) | 14.7 | 0 | 67 (≈ 25 µg/mL) | 106 |  | 
10 | O=C1N=C2SC([N+](=O)[O-])=CN2C2=NC(=S)NC(c3ccccc3)C12 (stereo not drawn) | 25.3 | 0 | 69.6 (≈ 25 µg/mL) | 90.4 |  | 
11 | O=C1N=C2SC([N+](=O)[O-])=CN2C2=NC(=S)NC(c3ccccc3O)C12 (stereo not drawn) | 12 | 0.1 | 33.3 (≈ 12.5 µg/mL) | 68.8 |  | 
12 | CN(C)c1ccc(C2NC(=O)N=C3C2C(=O)N=C2SC([N+](=O)[O-])=CN23)cc1 (stereo not drawn) | 4.9 | 0 | 32.4 (≈ 12.5 µg/mL) | 92.7 |  | 
13 | O=C1N=C2SC([N+](=O)[O-])=CN2C2=NC(=S)NC(c3ccc(Br)cc3)C12 (stereo not drawn) | 6.5 | 2.5 | 28.5 (≈ 12.5 µg/mL) | 65.6 |  | 
14 | COc1ccc(C2NC(=O)N=C3C2C(=O)N=C2SC([N+](=O)[O-])=CN23)cc1 (stereo not drawn) | 7.3 | 0 | 134 (≈ 50 µg/mL) | 93.9 |  | 
15 | CC[C@H](C)[C@H](NC(=O)[C@H](CO)NC(=O)[C@H](Cc1ccccc1)NC(=O)[C@@H](N)CC(=O)O)C(=O)O |  |  |  |  | 7.4 | 5
16 | O=C1N=C2C(C(=O)N=C3SC([N+](=O)[O-])=CN32)C(c2c(Cl)cccc2Cl)N1 (stereo not drawn) | 0 | 0 | 121 (≈ 50 µg/mL) | 57.8 |  | 
17 | O=C1N=C2C(C(=O)N=C3SC([N+](=O)[O-])=CN32)C(c2ccc(F)cc2)N1 (stereo not drawn) | 10.7 | 5.4 | 17.3 (≈ 6.25 µg/mL) | 100 |  | 

Row | SMILES | inhibition at 50 µM [1] [%] | inhibition at 25 µM [2] [%] | MIC [3] [µM] | inhibition [4] [%] | IC50 [5] [µM] | Ki [6] [µM]
18 | COc1cc(C2NC(=O)N=C3C2C(=O)N=C2SC([N+](=O)[O-])=CN23)ccc1O (stereo not drawn) | 0 | 0 | 128 (≈ 50 µg/mL) | 90.5 |  | 
19 | O=C1N=C2SC([N+](=O)[O-])=CN2C2=NC(=S)NC(c3ccc([N+](=O)[O-])cc3)C12 (stereo not drawn) | 6.6 | 1.64 | 61.8 (≈ 25 µg/mL) | 70.6 |  | 
20 | O=C1N=C2SC([N+](=O)[O-])=CN2C2=NC(=S)NC(c3c(Cl)cccc3Cl)C12 (stereo not drawn) | 30.7 | 21.3 | 58.4 (≈ 25 µg/mL) | 113 |  | 
21 | CC[C@@H](CO)NCCN[C@@H](CC)CO [ETHAMBUTOL] |  |  | 4.71 (≈ 0.962 µg/mL) |  |  | 
22 | O=C1N=C2C(C(=O)N=C3SC([N+](=O)[O-])=CN32)C(c2cccc(Br)c2)N1 (stereo not drawn) | 2.8 | 0 | 14.8 (≈ 6.25 µg/mL) | 60.1 |  | 
23 | Cc1ccccc1C1NC(=S)N=C2C1C(=O)N=C1SC([N+](=O)[O-])=CN12 (stereo not drawn) | 18.8 | 3.6 | 33.5 (≈ 12.5 µg/mL) | 15.9 | 17.7 | 
24 | Cc1ccc(C2NC(=O)N=C3C2C(=O)N=C2SC([N+](=O)[O-])=CN23)cc1 (stereo not drawn) | 0 | 0 | 70 (≈ 25 µg/mL) | 57.7 |  | 
25 | O=C1N=C2C(C(=O)N=C3SC([N+](=O)[O-])=CN32)C(c2ccc(Cl)cc2)N1 (stereo not drawn) | 0 | 0 | 66.2 (≈ 25 µg/mL) | 80 |  | 
26 | COc1ccc(C2NC(=S)N=C3C2C(=O)N=C2SC([N+](=O)[O-])=CN23)cc1 (stereo not drawn) | 14.6 | 0.2 | 32.1 (≈ 12.5 µg/mL) | 9.1 | 22.7 | 
27 | O=C1N=C2SC([N+](=O)[O-])=CN2C2=NC(=S)NC(c3ccccc3[N+](=O)[O-])C12 (stereo not drawn) | 8.7 | 1 | 30.9 (≈ 12.5 µg/mL) | 11.3 | 30.3 | 
28 | O=C1N=C2SC([N+](=O)[O-])=CN2C2=NC(=S)NC(c3ccccc3C(F)(F)F)C12 (stereo not drawn) | 52.2 | 27.7 | 7.3 (≈ 3.12 µg/mL) | 89.4 |  | 
29 | O=C1N=C2C(C(=O)N=C3SC([N+](=O)[O-])=CN32)C(c2ccccc2)N1 (stereo not drawn) | 3.8 | 1.6 | > 146 | 84.1 |  | 
30 | O=C1N=C2SC([N+](=O)[O-])=CN2C2=NC(=S)NC(c3ccc(Cl)cc3)C12 (stereo not drawn) | 14.6 | 7.4 | 15.9 (≈ 6.26 µg/mL) | 102 |  | 
31 | NNC(=O)c1ccncc1 [ISONIAZID] |  |  | 0.72 (≈ 0.0987 µg/mL) |  |  | 
32 | O=C1N=C2C(C(=O)N=C3SC([N+](=O)[O-])=CN32)C(c2ccc(Br)cc2)N1 (stereo not drawn) | 11.2 | 6.1 | 29.6 (≈ 12.5 µg/mL) | 89.1 |  | 
33 | CN(C)c1ccc(C2NC(=S)N=C3C2C(=O)N=C2SC([N+](=O)[O-])=CN23)cc1 (stereo not drawn) | 26.8 | 8 | 15.5 (≈ 6.24 µg/mL) | 100 |  | 
